test system: Rattus norvegicus; test: Antiestrogenic activity in Sprague-Dawley rat assessed as reduction in estradiol induced uterine weight upto 0.06 ug, po after 8 days; format: functional; design: scale not given: the % may be the effect or the level left; conditions: not given
Outline: (§1)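 Immature ovariectomized female Sprague-Dawley rats (~55 g), groups of 12. Estradiol 0.03–0.05 given s.c. daily for 7 days, with test compound or letrozole reference at various doses up to 0.06 per animal, given orally in 0.5% carboxymethylcellulose. Controls received estradiol alone. Uterine weights were taken on day 8 and group means expressed as % reduction versus estradiol-only controls. Potency was taken relative to letrozole.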

| SMILES | Activity |
| --- | --- |
| N#Cc1c(-c2nnc(-c3ccccc3)c3cn(-c4ccccc4)nc23)nn(-c2ccccc2)c1-c1ccccc1 | 32.59% |
| CN(C)/C=C/C(=O)c1nn(-c2ccccc2)c(-c2ccccc2)c1C#N | 41.98% |
| Cc1nnc(-c2nn(-c3ccccc3)c(-c3ccccc3)c2C#N)c2cn(-c3ccccc3)nc12 | 23.97% |

test system: Rattus norvegicus; test: Antiestrogenic activity in Sprague-Dawley rat assessed as reduction in estradiol induced uterine weight 0.06 ug, po after 8 days relative to letrozole; format: functional; conditions: not given; outline: as §1

| SMILES | potency ratio vs letrozole |
| --- | --- |
| CN(C)/C=C/C(=O)c1nn(-c2ccccc2)c(-c2ccccc2)c1C#N | 1.93 |
| Cc1nnc(-c2nn(-c3ccccc3)c(-c3ccccc3)c2C#N)c2cn(-c3ccccc3)nc12 | 1.1 |

test system: not listed separately; test: Acute toxicity in mouse after 24 hrs; format: organism-based; conditions: in vivo
Outline: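 Adult mice of both sexes, acclimatized 1 week (12 h light/dark, 21–23 °C), fasted 12 h before dosing. 30 mice in 6 groups of 5 each got a single oral gavage dose, at different dose levels, of a fine-powder aqueous suspension. LD50 was determined, with values as group means of five mice.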

| SMILES | LD50 at 24 h |
| --- | --- |
| CN(C)/C=C/C(=O)c1nn(-c2ccccc2)c(-c2ccccc2)c1C#N | 232 mg/kg |
| Cc1nnc(-c2nn(-c3ccccc3)c(-c3ccccc3)c2C#N)c2cn(-c3ccccc3)nc12 | 32.5 mg/kg |

test system: MDA-MB-231; test: Growth inhibition of human MDA-MB-231cells after 48 hrs by sulforhodamine B assay; format: functional; conditions: MDA-MB-231, 48 h
Outline: (§2)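 Cells were plated at 5000–40,000 cells/well, depending on doubling time, and preincubated 24 h at 37 °C in 5% CO2. Time-zero plates were TCA-fixed at drug addition. Compounds were dissolved in DMSO and tested at five concentrations (10-fold or ½-log dilutions) for 48 h. Cells were fixed with cold TCA, stained with 0.4% sulforhodamine B and read at 515 nm. GI50 was taken as the concentration giving 50% growth.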

| SMILES | GI50 |
| --- | --- |
| N#Cc1c(-c2nnc(-c3ccccc3)c3cn(-c4ccccc4)nc23)nn(-c2ccccc2)c1-c1ccccc1 | 8.84 µM |
| CN(C)/C=C/C(=O)c1nn(-c2ccccc2)c(-c2ccccc2)c1C#N | 50.4 µM |
| Cc1nnc(-c2nn(-c3ccccc3)c(-c3ccccc3)c2C#N)c2cn(-c3ccccc3)nc12 | > 100 µM |

test system: MCF7; test: Growth inhibition of human MCF7 cells after 48 hrs by sulforhodamine B assay; format: functional; conditions: MCF7, 48 h; outline: as §2

| SMILES | GI50 |
| --- | --- |
| N#Cc1c(-c2nnc(-c3ccccc3)c3cn(-c4ccccc4)nc23)nn(-c2ccccc2)c1-c1ccccc1 | 9.53 µM |
| CN(C)/C=C/C(=O)c1nn(-c2ccccc2)c(-c2ccccc2)c1C#N | 39.8 µM |
| Cc1nnc(-c2nn(-c3ccccc3)c(-c3ccccc3)c2C#N)c2cn(-c3ccccc3)nc12 | 8.46 µM |

test system: T47D; test: Growth inhibition of human T47D cells after 48 hrs by sulforhodamine B assay; format: functional; conditions: not given; outline: as §2

| SMILES | GI50 |
| --- | --- |
| N#Cc1c(-c2nnc(-c3ccccc3)c3cn(-c4ccccc4)nc23)nn(-c2ccccc2)c1-c1ccccc1 | 21.8 µM |
| CN(C)/C=C/C(=O)c1nn(-c2ccccc2)c(-c2ccccc2)c1C#N | 30.2 µM |
| Cc1nnc(-c2nn(-c3ccccc3)c(-c3ccccc3)c2C#N)c2cn(-c3ccccc3)nc12 | 9.14 µM |

test system: NCI/ADR-RES; test: Growth inhibition of human NCI/ADR-RES cells after 48 hrs by sulforhodamine B assay; format: functional; conditions: not given; outline: as §2

| SMILES | GI50 |
| --- | --- |
| N#Cc1c(-c2nnc(-c3ccccc3)c3cn(-c4ccccc4)nc23)nn(-c2ccccc2)c1-c1ccccc1 | > 100 µM |
| CN(C)/C=C/C(=O)c1nn(-c2ccccc2)c(-c2ccccc2)c1C#N | 90.6 µM |
| Cc1nnc(-c2nn(-c3ccccc3)c(-c3ccccc3)c2C#N)c2cn(-c3ccccc3)nc12 | > 100 µM |

test system: not listed separately; test: Growth inhibition of human Hs 578T cells after 48 hrs by sulforhodamine B assay; format: functional; conditions: not given; outline: as §2

| SMILES | GI50 |
| --- | --- |
| N#Cc1c(-c2nnc(-c3ccccc3)c3cn(-c4ccccc4)nc23)nn(-c2ccccc2)c1-c1ccccc1 | 31.8 µM |
| CN(C)/C=C/C(=O)c1nn(-c2ccccc2)c(-c2ccccc2)c1C#N | > 100 µM |
| Cc1nnc(-c2nn(-c3ccccc3)c(-c3ccccc3)c2C#N)c2cn(-c3ccccc3)nc12 | 1.39 µM |

test system: MDA-MB-435; test: Growth inhibition of human MDA-MB-435 cells after 48 hrs by sulforhodamine B assay; format: functional; conditions: MDA-MB-435, 48 h; outline: as §2

| SMILES | GI50 |
| --- | --- |
| N#Cc1c(-c2nnc(-c3ccccc3)c3cn(-c4ccccc4)nc23)nn(-c2ccccc2)c1-c1ccccc1 | 31.8 µM |
| CN(C)/C=C/C(=O)c1nn(-c2ccccc2)c(-c2ccccc2)c1C#N | > 100 µM |
| Cc1nnc(-c2nn(-c3ccccc3)c(-c3ccccc3)c2C#N)c2cn(-c3ccccc3)nc12 | > 100 µM |

test system: MDA-N; test: Growth inhibition of human MDA-N cells after 48 hrs by sulforhodamine B assay; format: functional; conditions: not given; outline: as §2

| SMILES | GI50 |
| --- | --- |
| N#Cc1c(-c2nnc(-c3ccccc3)c3cn(-c4ccccc4)nc23)nn(-c2ccccc2)c1-c1ccccc1 | 31.2 µM |
| CN(C)/C=C/C(=O)c1nn(-c2ccccc2)c(-c2ccccc2)c1C#N | 45.4 µM |
| Cc1nnc(-c2nn(-c3ccccc3)c(-c3ccccc3)c2C#N)c2cn(-c3ccccc3)nc12 | 38.4 µM |

test system: BT-549; test: Growth inhibition of human BT549 cells after 48 hrs by sulforhodamine B assay; format: functional; conditions: BT-549, 48 h; outline: as §2

| SMILES | GI50 |
| --- | --- |
| N#Cc1c(-c2nnc(-c3ccccc3)c3cn(-c4ccccc4)nc23)nn(-c2ccccc2)c1-c1ccccc1 | 21.8 µM |
| CN(C)/C=C/C(=O)c1nn(-c2ccccc2)c(-c2ccccc2)c1C#N | 31.1 µM |
| Cc1nnc(-c2nn(-c3ccccc3)c(-c3ccccc3)c2C#N)c2cn(-c3ccccc3)nc12 | 96.8 µM |

test system: IGROV-1; test: Growth inhibition of human IGROV1 cells after 48 hrs by sulforhodamine B assay; format: functional; conditions: IGROV-1, 48 h; outline: as §2

| SMILES | GI50 |
| --- | --- |
| N#Cc1c(-c2nnc(-c3ccccc3)c3cn(-c4ccccc4)nc23)nn(-c2ccccc2)c1-c1ccccc1 | 94.8 µM |
| CN(C)/C=C/C(=O)c1nn(-c2ccccc2)c(-c2ccccc2)c1C#N | 98 µM |
| Cc1nnc(-c2nn(-c3ccccc3)c(-c3ccccc3)c2C#N)c2cn(-c3ccccc3)nc12 | 92 µM |

test system: OVCAR-3; test: Growth inhibition of human OVCAR3 cells after 48 hrs by sulforhodamine B assay; format: functional; conditions: OVCAR-3, 48 h; outline: as §2

| SMILES | GI50 |
| --- | --- |
| N#Cc1c(-c2nnc(-c3ccccc3)c3cn(-c4ccccc4)nc23)nn(-c2ccccc2)c1-c1ccccc1 | 93.8 µM |
| CN(C)/C=C/C(=O)c1nn(-c2ccccc2)c(-c2ccccc2)c1C#N | 98.8 µM |
| Cc1nnc(-c2nn(-c3ccccc3)c(-c3ccccc3)c2C#N)c2cn(-c3ccccc3)nc12 | 96.8 µM |

test system: OVCAR-5; test: Growth inhibition of human OVCAR5 cells after 48 hrs by sulforhodamine B assay; format: functional; conditions: OVCAR-5, 48 h; outline: as §2

| SMILES | GI50 |
| --- | --- |
| N#Cc1c(-c2nnc(-c3ccccc3)c3cn(-c4ccccc4)nc23)nn(-c2ccccc2)c1-c1ccccc1 | > 100 µM |
| CN(C)/C=C/C(=O)c1nn(-c2ccccc2)c(-c2ccccc2)c1C#N | > 100 µM |
| Cc1nnc(-c2nn(-c3ccccc3)c(-c3ccccc3)c2C#N)c2cn(-c3ccccc3)nc12 | > 100 µM |

test system: OVCAR-8; test: Growth inhibition of human OVCAR8 cells after 48 hrs by sulforhodamine B assay; format: functional; conditions: OVCAR-8, 48 h; outline: as §2

| SMILES | GI50 |
| --- | --- |
| N#Cc1c(-c2nnc(-c3ccccc3)c3cn(-c4ccccc4)nc23)nn(-c2ccccc2)c1-c1ccccc1 | 68 µM |
| CN(C)/C=C/C(=O)c1nn(-c2ccccc2)c(-c2ccccc2)c1C#N | 75.8 µM |
| Cc1nnc(-c2nn(-c3ccccc3)c(-c3ccccc3)c2C#N)c2cn(-c3ccccc3)nc12 | > 100 µM |

test system: OVCAR-4; test: Growth inhibition of human OVCAR4 cells after 48 hrs by sulforhodamine B assay; format: functional; conditions: OVCAR-4, 48 h; outline: as §2

| SMILES | GI50 |
| --- | --- |
| N#Cc1c(-c2nnc(-c3ccccc3)c3cn(-c4ccccc4)nc23)nn(-c2ccccc2)c1-c1ccccc1 | 63 µM |
| CN(C)/C=C/C(=O)c1nn(-c2ccccc2)c(-c2ccccc2)c1C#N | 63.8 µM |
| Cc1nnc(-c2nn(-c3ccccc3)c(-c3ccccc3)c2C#N)c2cn(-c3ccccc3)nc12 | 56.4 µM |

test system: SK-OV-3; test: Growth inhibition of human SKOV3 cells after 48 hrs by sulforhodamine B assay; format: functional; conditions: SK-OV-3, 48 h; outline: as §2

| SMILES | GI50 |
| --- | --- |
| N#Cc1c(-c2nnc(-c3ccccc3)c3cn(-c4ccccc4)nc23)nn(-c2ccccc2)c1-c1ccccc1 | 32.8 µM |
| CN(C)/C=C/C(=O)c1nn(-c2ccccc2)c(-c2ccccc2)c1C#N | 23.8 µM |
| Cc1nnc(-c2nn(-c3ccccc3)c(-c3ccccc3)c2C#N)c2cn(-c3ccccc3)nc12 | 36.8 µM |

From ChEMBL document CHEMBL1629506, “Design, synthesis and structure-activity relationship study of novel pyrazole-based heterocycles as potential antitumor agents” (Eur J Med Chem, 2010)
